Source: PubChem (The Scripps Research Institute Molecular Screening Center)
CHRM5 PAM – potentiates acetylcholine response at human M5 receptor. CHO-K1 hM5, Fluo-8 calcium, ACh EC20 PAM; 0% = ACh EC20, 100% = ACh EC100. activation, % at 3 µM. 360,000 tested, 0.3% active. P08912;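 active = activation above the run cutoff, the mean activation of all test compounds plus 3 SD, cut at about 18% in these data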
Target sequence (P08912 whole entry, looked up): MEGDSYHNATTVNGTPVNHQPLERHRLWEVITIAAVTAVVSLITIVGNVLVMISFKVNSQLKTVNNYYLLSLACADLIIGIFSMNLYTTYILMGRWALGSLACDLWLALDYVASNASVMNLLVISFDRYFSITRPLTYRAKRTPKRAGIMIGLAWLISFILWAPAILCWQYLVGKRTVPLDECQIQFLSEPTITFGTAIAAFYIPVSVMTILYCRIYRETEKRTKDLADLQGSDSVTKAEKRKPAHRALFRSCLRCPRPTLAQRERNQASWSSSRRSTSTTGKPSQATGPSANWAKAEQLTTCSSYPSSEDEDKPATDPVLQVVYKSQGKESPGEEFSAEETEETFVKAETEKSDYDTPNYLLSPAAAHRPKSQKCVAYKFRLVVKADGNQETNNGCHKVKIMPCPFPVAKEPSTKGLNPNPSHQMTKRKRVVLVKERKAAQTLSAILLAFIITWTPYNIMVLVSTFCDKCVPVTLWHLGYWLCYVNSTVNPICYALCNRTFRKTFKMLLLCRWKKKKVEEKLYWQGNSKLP
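Measured by: Fluo-8 calcium fluorescence; material: human M5 receptor in CHO-K1 cells; schedule: Post-acetylcholine fluorescence recording 140 s; benchmarks: low control EC20 acetylcholine (0%), high control EC100 acetylcholine (100%); read-out: Max/basal fluorescence ratio as % of EC20–EC100 ACh window; compound: single dose, 3 µM nominal final test concentration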
CHRM5 antagonist – CHRM5 antagonism in calcium assay; P08912; CHO-hM5 cells, Fluo-8 calcium fluorescence, ACh EC80; inhibition, % at 3 µM; 360,000 tested, 0.59% active; AID 624040;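 active = inhibition above a per-plate cutoff, the mean of that plate's test compounds plus 3 SD, cut at about 27% in these data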
M4 PAM – potentiates acetylcholine response at human M4 receptor; activation, % at 3 µM; 360,000 tested, 0.4% active; P08173; AID 624126; CHO-K1 hM4/Gqi5, Fluo-8 calcium fluorescence, ACh EC20; 0% = ACh EC20, 100% = maximal ACh;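 active = activation above its plate's cutoff, the mean activation of sample wells plus 3 SD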
CHRM5 agonist – agonists of human muscarinic M5 receptor (CHRM5) | P08912 | CHO-K1 hM5 cells, Fluo-8 calcium fluorescence; 0% DMSO wells, 100% maximal acetylcholine response | activation, % at 3 µM | 360,000 tested, 0.19% active;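 active = activation above the run's mean over test compounds plus 3 SD, cut at about 23% in these data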;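 also: signal is peak over basal fluorescence ratio across the kinetic read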
M4 antag – antagonists of human muscarinic M4 receptor (CHRM4); CHO-hM4 cells, ACh EC80, Fluo-8 calcium fluorescence; inhibition, % at 3 µM; 360,000 tested, 0.73% active;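 active = inhibition above its plate's cutoff, the mean inhibition of sample wells plus 3 SD, cut at about 27% in these data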
M4 ag – CHRM4 agonism in calcium assay; P08173; CHO-K1 hM4/Gqi5, Fluo-8 calcium fluorescence; vehicle 0%, full acetylcholine response 100%; activation, % at 3 µM; 360,000 tested, 0.14% active;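 active = activation above the run mean over all test wells plus 3 SD, cut at about 32% in these data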;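 also: peak over basal fluorescence ratio per well then scaled between controls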
Of the large screens only hits and unclear results are named; the others gave an inactive call. In the library only some 1.9% were active in any assay of this set; here they are far more common.

CC1(C)N=C(N)N=C(N)N1c1ccc(CCCCc2ccccc2)cc1	CHRM5 antagonist 41
CCNC(=O)C1CCCN(C(=O)c2cnc3ccccc3n2)CC1 (stereo unspecified)	none
CCc1nc(N2CCN(C(=S)NCCCOC)CC2)c2c3c(sc2n1)CCCC3	none
CCCCCCCCCCn1c2c(c(=N)c3c1CCC3)CCC2	CHRM5 antagonist 39, M4 antag 28
C#Cc1ccccc1OCCCN1CCC(C(O)(c2ccccc2)c2ccccc2)CC1	none
Cc1nc(N)c(C#N)c(-c2ccccc2Cl)c1C	M4 PAM 28.8
O=C(Cn1nnc(-c2ccc([N+](=O)[O-])cc2)n1)NNC(=O)c1ccccc1	CHRM5 antagonist 31.1
O=C(Nc1cccc(F)c1)Nc1ccnn1C1CCN(C(=O)c2ccccn2)CC1	none
C[N+]1(C)CCCC(OC(=O)C(O)(c2ccccc2)c2ccccc2)C1 (stereo unspecified)	CHRM5 antagonist 99, M4 antag 99
COc1ccc(C(=O)NCCOc2cccc(Oc3ccccc3)c2)cc1OC	none
CCCCN1C(=O)/C(=C/C=C2/CC(C)(C)CN2C)SC1=S	CHRM5 antagonist 36, CHRM5 agonist 47, M4 ag 34
COc1ccc(C(c2nnnn2C2CCCCC2)N2CCN(C/C=C/c3ccccc3)CC2)cc1 (stereo unspecified)	CHRM5 antagonist 58, M4 antag 31
CCc1cc(C(=O)Cc2nc3ccccc3s2)c(O)cc1OCC(=O)O	M4 antag 36.1
O=C1CCCN1CCCNc1nc(NCc2cccs2)nc2ccsc12	CHRM5 agonist 40.7, M4 antag 52.6, M4 ag 96.1
COc1ccc(-c2noc(CCCCC(=O)N3CCN(c4cc(C)ccc4C)CC3)n2)cc1	CHRM5 antagonist 32, M4 antag 30
CC(C)Cc1ccc([C@H](C)C(=O)O)cc1	none
CCOC(=O)c1ccc(NC(=S)N2CCSC2c2ccc(Br)cc2)cc1 (stereo unspecified)	M4 antag 28, M4 ag 46
O=C(NCCCn1ccnc1)c1cc2ccccc2o1	none
CCCCN1CCC(CN2C(=S)NC[C@@H]2CC(C)C)CC1	none
Cc1cccc(OCCN2C(=O)C(=O)c3cc(C)ccc32)c1	none
CCN(CC)c1ccc(/C=C2\C(=O)c3ccc(C(=O)O)cc3C2=O)cc1	CHRM5 agonist 31.6, M4 antag 31.7
CC1CCCN(CCC(=O)c2ccccc2)C1 (stereo unspecified)	none
COc1ccc(N=Nc2c(C)[nH]c3ccccc23)cc1	none
CC(=O)c1ccc2c(c1)N(C)c1ccccc1S2	none
O=C(C1CC1)N1CCC(c2nc(-c3ccc(S(=O)(=O)N4CCCC4)cc3)no2)CC1	CHRM5 antagonist 66
CC1=NN(C(=O)COc2ccc(C)c(C)c2)C(O)(c2ccc(Cl)cc2)C1 (stereo unspecified)	M4 PAM 22
OC1CCN(Cc2ccc(OCc3ccccc3)cc2)CC1	none
Cc1nn(CC(=O)Nc2ccc(C(=O)N3CCCC3)cc2)c(=O)c2ccccc12	CHRM5 PAM 39
O=C(O)/C=C/C(=O)NCc1ccccc1	none
Cc1cc(-n2c(C)cc(C(=O)COc3ccc(F)c(F)c3)c2C)no1	none
COc1cccc(C(=O)OCCN2CCCCC2)c1	CHRM5 antagonist 30
O=C(Nc1ccnn1C1CCN(C(=O)c2cccc(C(F)(F)F)c2)CC1)C1CC1	M4 PAM 21
O=C1c2ccccc2C(c2nnnn2-c2ccc3c(c2)OCCO3)N1Cc1ccc(F)cc1 (stereo unspecified)	none
O=C(Nc1cnc2ccccc2c1)N1CCOCC1	M4 PAM 19.6
O=C(COC(=O)c1cccs1)NCCc1ccc(F)cc1	none
Cn1c(=O)c(C(=O)NCC2CCCO2)c(O)c2ccccc21 (stereo unspecified)	M4 antag 33
CCc1ccc(NC(=O)c2nc(S(=O)(=O)Cc3ccccc3)ncc2Cl)cc1	M4 antag 68
O=C1C(=NO)CC(c2ccccc2)N1c1ccccc1 (stereo unspecified)	none
CC(C)OC(=O)c1sc2nc(-c3ccccc3)ccc2c1N	none
CC(C)Oc1ccc(/C(O)=C2/C(=O)C(=O)N(Cc3cccnc3)C2c2ccco2)cc1 (stereo unspecified)	M4 PAM 18.8
COc1ccc([C@H]2C[C@@H](O)[C@H](n3cc(-c4ccc(F)cc4)nn3)CN2C(=O)C2CCCCC2)cc1	none
O=C1NC(c2ccncc2)C(C(=O)c2cccs2)C(O)(C(F)(F)F)N1 (stereo unspecified)	M4 antag 29.6
CCOC(=O)c1cn(CC#N)c2cc(F)c(F)cc2c1=O	M4 PAM 24
Cc1ccc(S(=O)(=O)N(C)CC(=O)NCc2ccncc2)cc1	none
O=C(COC(=O)c1n[nH]c(=O)c2ccccc12)Nc1ccccc1	none
COc1ccc(S(=O)(=O)n2nc(OC(=O)c3ccccc3)cc2N)cc1	none
COc1ccc(-c2coc3c(C(=O)NCc4ccc(OC)c(OC)c4)cccc23)c(C)c1	CHRM5 antagonist 36.2, M4 antag 37.3
Cc1ccccc1C(=O)N1CCN(c2ccc(NC(=O)c3ccc([N+](=O)[O-])o3)cc2)CC1	none
Cc1ccccc1NC(=S)NC(=O)/C=C/c1ccco1	CHRM5 PAM 22
C=C1c2ccccc2NC(=O)N1c1ccc(C)cc1	none
CC(=O)c1cccc(NC(=O)c2ccc(C)o2)c1	none
CCCc1c(-c2cccc(Br)c2)ncn1Cc1cccc(-c2ccccc2)c1	none
O=C(Nc1cccc(NC(=O)c2ccccc2Cl)c1)c1ccco1	none
O=C(Cn1nnc(-c2ccccc2)n1)NNC(=O)c1cccc([N+](=O)[O-])c1	none
O=C(CCc1ccccc1)NC(NC(=S)Nc1cccc(Cl)c1)C(Cl)(Cl)Cl (stereo unspecified)	CHRM5 antagonist 34
COc1cccc(/C=N/Nc2nc(Nc3ccccc3)nc(-n3nc(C)cc3C)n2)c1O	M4 ag 43
O=C(COC(=O)c1cc[n+]([O-])cc1)Nc1ccc(Cl)cc1C(F)(F)F	none
CN1CCC(=C2c3ccccc3CC(=O)c3sccc32)CC1	CHRM5 antagonist 98.1, M4 antag 71.5
CN(CCOc1ccccc1)CC(=O)Nc1ccc(Br)cc1F	none
COc1ccccc1CNC1CCCc2ccccc21 (stereo unspecified)	M4 antag 30
